Activity calls are given as the source filed them. The rule behind the calls is not given here.
Key:
Aromatase [1] = biological target: T1, Aromatase (Homo sapiens, UniProt P11511); assay: Inhibition of recombinant human aromatase preincubated for 10 mins followed by substrate and beta-NADP+ addition and measured for 60 mins by fluorescence based assay
T1 sequence (P11511 whole entry): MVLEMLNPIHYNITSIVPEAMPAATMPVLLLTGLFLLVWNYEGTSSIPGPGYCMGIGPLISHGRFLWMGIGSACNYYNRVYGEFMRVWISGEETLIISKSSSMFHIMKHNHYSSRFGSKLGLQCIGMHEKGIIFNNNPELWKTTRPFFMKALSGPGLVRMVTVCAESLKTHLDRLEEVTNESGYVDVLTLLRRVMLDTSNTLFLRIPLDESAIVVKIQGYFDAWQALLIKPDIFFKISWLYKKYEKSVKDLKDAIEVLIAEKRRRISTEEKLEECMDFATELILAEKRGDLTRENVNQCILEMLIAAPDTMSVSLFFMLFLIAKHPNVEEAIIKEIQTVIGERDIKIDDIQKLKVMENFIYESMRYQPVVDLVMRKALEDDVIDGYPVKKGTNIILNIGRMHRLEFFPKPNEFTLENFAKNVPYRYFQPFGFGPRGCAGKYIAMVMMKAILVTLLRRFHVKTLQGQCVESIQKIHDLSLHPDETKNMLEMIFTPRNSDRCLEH
How it was run: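 Recombinant human aromatase with NADPH-generating system in aromatase assay buffer. Compounds tested at 1000, 100, 10, 1 and 0.1 nM, DMSO final ≤0,25% (v/v). Preincubated 37°C for 10 min, then fluorogenic substrate/β-NADP+ added. Fluorescence read at 488/527 nm for 60 min.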

MCF7 = assay: Antiproliferative activity against estrogen positive human MCF7 cells assessed as inhibition of cell growth upto 50 uM incubated for 72 hrs by cell counting analysis; assay type: functional, cell-based
How it was run: (§1)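 Cells seeded in duplicate (50.000 cells/well for MCF-7 and MDA-MB-231, 90.000 cells/well for MCF-10A). 24 h later exposed 72 h to 50-0.1 μM compound, with or without 1 μM testosterone; medium and treatments replaced at 48 h. Cells harvested with trypsin and counted with a cell counter. Three experiments.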

MDA-MB-231 = assay: Antiproliferative activity against estrogen negative human MDA-MB-231 cells assessed as inhibition of cell growth upto 50 uM incubated for 72 hrs by cell counting analysis; assay type: functional, cell-based; how it was run: as §1
MCF-10A = assay: Cytotoxicity against human MCF-10A cells assessed as inhibition of cell growth upto 50 uM incubated for 72 hrs by cell counting analysis; assay type: toxicity, cell-based; how it was run: as §1
Aromatase [2] = biological target: T1, Aromatase; assay: Inhibition of human placental microsome aromatase using androstenedione as substrate assessed as reduction in 3H2O formation preincubated for 5 mins in presence of NADPH followed by microsomal protein addition and measured after 3 hrs; assay type: microsomes, Placenta

Row | SMILES | IC50 (Aromatase [1]) [nM] | IC50 (Aromatase [2]) [nM] | inhibition (MCF7) | inhibition (MDA-MB-231) | Activity (MCF-10A)
1 | CCC#CCOc1ccc(C(=O)c2cccc(Cn3ccnc3)c2)cc1 | 9 | – | inactive | inactive | Non-Toxic
2 | CCCCCOc1ccc(C(=O)c2cccc(Cn3ccnc3)c2)cc1 | 42 | – | inactive | inactive | Non-Toxic
3 | COc1ccc(C(=O)c2ccc(Cn3ccnc3)cc2)cc1 | – | 238 | – | – | –
4 | CCC#CCOc1ccc(C(=O)c2ccc(Cn3ccnc3)cc2)cc1 | 1420 | – | inactive | inactive | Non-Toxic
5 | C#CCOc1ccc(C(=O)c2ccc(Cn3ccnc3)cc2)cc1 | 210 | – | inactive | inactive | Non-Toxic
6 | CCCCCOc1ccc(C(=O)c2ccc(Cn3ccnc3)cc2)cc1 | 1300 | – | inactive | inactive | Non-Toxic
7 | CCCOc1ccc(C(=O)c2ccc(Cn3ccnc3)cc2)cc1 | 374 | – | inactive | inactive | Non-Toxic
8 | O=C(c1ccc(Cn2ccnc2)cc1)c1ccc(-c2ccccc2)cc1 | – | 2530 | – | – | –

Continued, in another order:

Row | IC50 (Aromatase [1]) [nM] | IC50 (Aromatase [2]) [nM] | SMILES | inhibition (MCF7) | inhibition (MDA-MB-231) | Activity (MCF-10A)
9 | 13 | – | O=C(c1ccc(O)cc1)c1cccc(Cn2ccnc2)c1 | inactive | inactive | Non-Toxic
10 | 13 | – | COc1ccc(C(=O)c2cccc(Cn3ccnc3)c2)cc1 | inactive | inactive | Non-Toxic
11 | – | 1100 | O=C(c1ccc(O)cc1)c1ccc(Cn2ccnc2)cc1 | – | – | –
12 | 2 | – | CCCOc1ccc(C(=O)c2cccc(Cn3ccnc3)c2)cc1 | inactive | inactive | Non-Toxic
13 | 650 | – | C#CCOc1ccc(C(=O)c2cccc(Cn3ccnc3)c2)cc1 | inactive | inactive | Non-Toxic
